Screening data as filed in PubChem BioAssay.
MPTP inh = permeability transition pore inhibition. isolated mouse mitochondria, Ca2+ swelling absorbance, 30 min. inhibition, % at 10 µM. hit rate 1.4% among 360,000;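 active means inhibition of 50% or more, scaled per plate between neutral and stimulator controls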
GRIN3A LBD mod = NR3A (human) ligand-binding domain modulation; hit rate 2.5% among 340,000; NR3A LBD differential scanning fluorimetry, Tm shift; 0% = protein alone, 100% = glycine-bound protein; Tm shift relative to glycine control, % at 25 µM;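 active means melting temperature shift of at least 10% of the positive control shift, at one fixed dose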
SKN-1 block = blocks SKN-1 activity in C. elegans; inhibition, % at 21.8 µM; hit rate 0.49% among 360,000; C. elegans VP596 Pgst-4::GFP/RFP ratio, acrylamide-induced, 24 h;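 active means interference check ratio from 0.5 to 1.5 plus GFP to RFP signal ratio inhibition reaching or exceeding a fixed threshold, cut at about 30% in these data, passing the limit was not always enough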
ADAM17 inh = inhibitors of human ADAM17; P78536; recombinant ADAM17, EDANS/DABCYL FRET peptide cleavage; inhibition, % at 6.95 µM; hit rate 0.83% among 370,000;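 active means inhibition above the mean of compounds lying between control limits plus 3 SD, set per campaign, cut at about 8.5% in these data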
Target sequence (P78536 215-824 limits assumed): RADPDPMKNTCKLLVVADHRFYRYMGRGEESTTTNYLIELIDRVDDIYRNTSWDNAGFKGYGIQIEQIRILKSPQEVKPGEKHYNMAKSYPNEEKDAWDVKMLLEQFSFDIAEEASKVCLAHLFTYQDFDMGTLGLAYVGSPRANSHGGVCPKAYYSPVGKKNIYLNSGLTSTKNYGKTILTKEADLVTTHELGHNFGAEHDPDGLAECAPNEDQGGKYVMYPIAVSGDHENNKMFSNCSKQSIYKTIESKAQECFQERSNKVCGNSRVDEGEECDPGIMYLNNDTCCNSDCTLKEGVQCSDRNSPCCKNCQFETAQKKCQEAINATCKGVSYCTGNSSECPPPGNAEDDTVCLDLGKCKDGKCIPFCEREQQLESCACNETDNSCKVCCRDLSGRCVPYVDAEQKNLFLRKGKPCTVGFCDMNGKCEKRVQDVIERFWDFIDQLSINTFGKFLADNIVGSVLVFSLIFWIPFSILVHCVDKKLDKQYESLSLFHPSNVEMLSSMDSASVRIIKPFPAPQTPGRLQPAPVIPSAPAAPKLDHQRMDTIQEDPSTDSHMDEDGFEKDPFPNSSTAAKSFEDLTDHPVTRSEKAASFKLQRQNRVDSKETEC
ADAM10 inh = inhibitors of human ADAM10 | AID 720582 | inhibition, % at 7 µM | hit rate 0.62% among 370,000 | recombinant ADAM10, EDANS/DABCYL FRET peptide cleavage, 3 h;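 active means inhibition above a per-campaign cutoff equal to the mean of compounds falling between control-based bounds plus 3 SD, cut at about 20% in these data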
MT1-MMP act inh = inhibitors of human MT1-MMP activation. HT1080 RFP-PRO-GFP cells, GFP/RFP ratio fluorescence, overnight; percent of plate control window, DMSO zero. hit rate 0.061% among 360,000. AID 651647. GFP/RFP ratio change, % at 20 µM;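 active means GFP/RFP ratio change of at least 30% with cell ATP level not reduced by more than half and red fluorescence within 50% of control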
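system = RFP-PRO-GFP reporter HT1080 cells | dosing = 20 µM single dose, 1% DMSO | timing = overnight cell settling, then overnight compound exposure, 37 °C, 5% CO2 | read-out basis = GFP/RFP fluorescence ratio | controls = DMSO and RFP-L50D-GFP cell wells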
A number is an active result; . = inactive; / = no result shown. A selection: hits, their analogues and other compounds. The true share with any hit is near 4.7%.

SMILES | MPTP inh | GRIN3A LBD mod | SKN-1 block | ADAM17 inh | ADAM10 inh | MT1-MMP act inh
CC(=O)NCCNC(=O)c1ccc(Sc2ccccc2)c([N+](=O)[O-])c1 | . | . | . | . | . | .
CCN(C(=O)COC(=O)c1c(-c2ccccc2)noc1C)c1c(N)n(Cc2ccccc2)c(=O)[nH]c1=O | . | 14.5 | . | . | . | .
C#CCOCCOCCOCCNc1nc(N2CCN(C(=O)CCCCCCCCCCNC(=O)[C@H](CCCCN)n3cc(C)nn3)CC2)nc(N2CCN(C(=O)CCCCCCCCCCNC(=O)[C@@H]([C@H](C)O)n3cc(C)nn3)CC2)n1 | . | 26 | . | / | / | .
O=C(Nc1cccc(F)c1)c1cccnc1 | . | . | . | . | . | .
O=C(NC(=S)Nc1nc(-c2ccc([N+](=O)[O-])cc2)cs1)c1ccco1 | . | 20 | . | . | . | .
O=C(Nc1ccc(S(=O)(=O)N2CCCC2)cc1)Nc1ccc(F)cc1F | . | 37 | . | . | . | .
Cc1noc(C)c1NC(=O)N(C)C[C@@H]1OCc2cnnn2CCCC(=O)N([C@@H](C)CO)C[C@H]1C | . | / | . | . | . | .
COc1ccc([C@H]2CC(=O)C=C(c3ccc(OC(F)(F)F)cc3)C2)cc1 | . | . | . | . | . | .
CCn1c(=O)c2sccc2n(CC(=O)NC2CCCCC2)c1=O | . | . | . | . | . | .
CCn1c(SCC(N)=O)nnc1-c1ccc(OC)c(OC)c1 | . | 13 | . | . | . | .
Cc1nnc(NC(=O)CSc2ncnc3c2cnn3-c2ccccc2C)s1 | . | . | . | . | . | .
N#C/C(=C(/O)Cc1ccccc1)P(=O)(c1ccccc1)c1ccccc1 | . | . | . | . | . | .
COc1ccc(OCCn2nnc(-c3ccc(Cl)cc3)n2)cc1 | . | 15 | . | . | . | .
Cc1ccc(OC(=O)NC2CCS(=O)(=O)C2)cc1C (centres undefined) | . | 11.0 | . | . | . | .
COCCNC(=O)CCc1c(C)nc2c(c(C)nn2-c2ccc(C)cc2)c1C | . | . | . | . | . | .
Cc1cc(C)n(CCN(C)C(=O)c2cc(COc3c(F)cccc3F)on2)n1 | . | . | . | . | . | .
O=C(c1ccc2c(c1)OCO2)N1CCN(c2ccccn2)CC1 | . | . | . | . | . | .
O=C(Nc1ccc(Cl)cc1)c1ccc2ncsc2c1 | . | 23.9 | . | . | . | .
O=C(Nc1cccc(Cl)c1)N1CCCCCC1 | . | . | . | . | . | .
C#Cc1cccc(-n2nnc(C(=O)OC)c2-c2ccccc2)c1 | . | . | 38 | . | . | .
O=C(NC1CCCc2ccccc21)c1cn2ccccc2n1 (centres undefined) | . | . | . | . | . | .
Fc1ccc(-c2cn3cc(C(F)(F)F)cc(Cl)c3n2)cc1 | . | . | 35.0 | . | . | .
Cc1ccccc1NC(c1cccc(Cl)c1)c1nnnn1C1CCCCC1 (centres undefined) | . | 13 | . | . | . | .
O=C(OCCC12CC3CC(CC(C3)C1)C2)c1ccc(NCc2cc(O)ccc2O)cc1 | . | 27 | . | . | . | .
Nc1nc(-c2cccs2)c(NC(=O)c2ccccc2)s1 | . | . | . | . | . | .
SMILES | MPTP inh | GRIN3A LBD mod | SKN-1 block | ADAM17 inh | ADAM10 inh | MT1-MMP act inh
Cc1oc(-c2cc(F)ccc2F)nc1CN1CCN(c2ncnc3ccccc23)CC1 | . | . | . | . | . | .
COc1ccc2[nH]c(C)c(CCN(Cc3cccs3)C(=S)Nc3cccc(F)c3)c2c1 | . | . | . | / | / | .
CCCCNS(=O)(=O)c1ccc2nc(SCC(=O)Nc3cccc(F)c3)[nH]c2c1 | . | 17 | . | . | . | .
COc1ccc(-c2nc(-c3ccccc3)c(-c3cc([N+](=O)[O-])ccc3C)[nH]2)cc1OC | . | . | . | . | . | .
C/C=C/C(=O)Nc1cccc(C(F)(F)F)c1 | . | . | . | . | . | .
COc1ccc(NC(=O)c2cccc(OS(=O)(=O)N(C)C)c2)cc1 | . | 11.7 | . | . | . | .
O=C(O)C1CCCCC1C(=O)NCCc1c[nH]c2ccccc12 (centres undefined) | . | . | 37.1 | . | . | .
COc1ccccc1C(=O)NCC(=O)N/N=C(\C)Cc1ccccc1 | . | . | . | . | . | .
